Results gathered from unrelated publications.
Each line is one published result; the experiments were not run side by side.
Target: Mitogen-activated protein kinase 10 (MAPK10, Homo sapiens, UniProt P53779)

Compound | assay | setting | remaining binding
COc1cnc(Nc2cccc(S(N)(=O)=O)c2)nc1N1CCN(c2ccccc2)CC1 | binding, competition with immobilised ligand | 1 µM | 83%
FC(F)(F)Oc1cccc(-c2cnc3ccc(-c4ccncc4)nn23)c1 | cell-free assay, competition with immobilised ligand | 5 µM | 65%
C[C@@H]1CN(c2ccc3ncc(-c4ccc5[nH]nc(C6CC6)c5c4)n3n2)C[C@H](C)O1 | binding, competition with immobilised ligand | 50 nM | 85%
Cc1noc([C@H]2C[C@@H](c3ccc(C(F)(F)F)cc3)CN(C(=O)N3CCS(=O)(=O)C3)C2)n1 | cell-free assay, competition with immobilised ligand | 1 µM | 88%
Cc1cnc(Nc2ccc(C(=O)N3CCC(N4CCCC4)CC3)cc2)nc1-c1cc2ccccc2s1 | binding, competition with immobilised ligand | 1 µM | 8.6%
COC(=O)Nc1nc2ccc(C(=O)c3ccccc3)cc2[nH]1 | cell-free assay, competition with immobilised ligand | 10 µM | 3%
CC(C)(C)c1ccc(-c2nc(CBr)nn2-c2cccc(O)c2)cc1 | cell-free assay, competition with immobilised ligand | 10 µM | 65%
CN(C)c1nccc(-c2cnn3ncccc23)n1 | binding | 1 µM | 49%
O=C(NCCCN1CCOCC1)c1ccc(Nc2nccc(-c3cc4ccccc4s3)n2)cc1 | binding, competition with immobilised ligand | 1 µM | 15%
N[C@@H]1CCN(c2nccc(-c3cnn4ncccc34)n2)C1 | binding | 1 µM | 52%
O=C(Nc1c[nH]nc1C(=O)NC1CCNCC1)c1cc(F)cc(F)c1 | binding, competition with immobilised ligand | 1 µM | 100%
CC1CCCN1c1nccc(-c2cnn3ncccc23)n1 (stereo not drawn) | binding | 1 µM | 79%
CCC(=N\O)/C(C)=C/c1ccc(F)cc1 | cell-free assay, competition with immobilised ligand | 1 µM | 100%
C[C@@H]1CCN(c2nccc(-c3cnn4ncccc34)n2)C1 | binding | 1 µM | 34%
CC1=C(C#N)[C@@H](c2ccc3[nH]nc(C)c3c2)C(C#N)=C(c2ccc(Cl)cc2)N1 | cell-free assay, competition with immobilised ligand | 1 µM | 68.8%
O=C(c1ccc(Nc2ncc(Cl)c(-c3cc4ccccc4s3)n2)cc1)N1CCC(N2CCCC2)CC1 | binding, competition with immobilised ligand | 1 µM | 5.8%
CO[C@H]1CC[C@H](CNc2ccc(S(=O)(=O)NC(=O)c3ccc(N4CCN(CC5=C(c6ccc(Cl)cc6)CC(C)(C)CC5)CC4)cc3Oc3cnc4[nH]ccc4c3)cc2[N+](=O)[O-])CC1 | cell-free assay, competition with immobilised ligand | 1 µM | 77%
CN(C)c1nccc(-c2cnc3ncccn23)n1 | binding | 1 µM | 70%
O=C(N1CCS(=O)(=O)CC1)N1C[C@H](c2ccc(OC(F)(F)F)cc2)C[C@H](c2nc(C3CC3)no2)C1 | cell-free assay, competition with immobilised ligand | 1 µM | 79%
F[C@@H]1CCN(c2nccc(-c3cnn4ncccc34)n2)C1 | binding | 1 µM | 87%
CCC(=O)N[C@H]1CC[C@@H](C(=O)N(C)c2ccc(-c3nc4ccccc4o3)cc2)C1 | cell-free assay, competition with immobilised ligand | 1 µM | 85%
COc1ccnn2ncc(-c3ccnc(N(C)C)n3)c12 | binding | 1 µM | 80%
Cc1ccc(-c2cnc([C@@]3(O)CC[C@H](C(=O)O)C(C)(C)C3)s2)cc1Nc1cccc(C(F)(F)F)n1 | binding, competition with immobilised ligand | 1 µM | 37.5%
COc1cnc(Nc2cccc(S(N)(=O)=O)c2)nc1N1CCN(c2ccccc2)C(=O)C1 | binding, competition with immobilised ligand | 1 µM | 63%
